Measurements as given in ChEMBL document CHEMBL1157304, “Sesquiterpene lactones from Inula britannica and their cytotoxic and apoptotic effects on human cancer cell lines” (J Nat Prod, 2006).

Experiments:
[1] = system: COLO 205; assay: Cytotoxicity against human COLO205 cells after 24 hrs by trypan blue exclusion assay; format: functional, cell-based; conditions: COLO 205, 24 h
How it was run: (§1)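 Cells grown at 37 °C, 5% CO2; RPMI for COLO 205, HT-29 and HL-60, DMEM/F12 for AGS, each with 10% heat-inactivated FBS, penicillin/streptomycin and 2 mM L-glutamine. Compounds in DMSO (vehicle control 0.01% DMSO) tested at 5–100 μM for 24 h. Cells diluted 1:1 with 0.5% trypan blue. Unstained cells counted by hemocytometer and expressed as % viable. Three samples per group, mean ± SE.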

[2] = system: HT-29; assay: Cytotoxicity against human HT29 cells after 24 hrs by trypan blue exclusion assay; format: functional, cell-based; conditions: HT-29, 24 h; how it was run: as §1
[3] = system: HL-60; assay: Cytotoxicity against human HL60 cells after 24 hrs by trypan blue exclusion assay; format: functional, cell-based; conditions: HL-60, 24 h; how it was run: as §1
[4] = system: AGS; assay: Cytotoxicity against human AGS cells after 24 hrs by trypan blue exclusion assay; format: functional, cell-based; how it was run: as §1
[5] = system: COLO 205; assay: Induction of apoptosis in human COLO205 cells at 5 uM after 24 hrs by FACS; format: functional
How it was run: (§2)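 2 × 10^5 cells plated in 60 mm dishes and incubated 24 h, then treated for 24 h with compound in DMSO. Cells harvested, washed in PBS and fixed overnight in ice-cold ethanol at −20 °C. Pellets held 30 min at 37 °C in 0.5% Triton X-100/PBS with 0.5 μg/mL RNase. Propidium iodide (50 μg/mL) added, 30 min on ice. Sub-G1 fraction read by FACScan flow cytometry. n=3, mean ± SE.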

[6] = system: COLO 205; assay: Induction of apoptosis in human COLO205 cells at 10 uM after 24 hrs by FACS; format: functional; how it was run: as §2
[7] = system: COLO 205; assay: Induction of apoptosis in human COLO205 cells at 25 uM after 24 hrs by FACS; format: functional; how it was run: as §2
[8] = system: COLO 205; assay: Induction of apoptosis in human COLO205 cells at 50 uM after 24 hrs by FACS; format: functional; how it was run: as §2
[9] = system: COLO 205; assay: Induction of apoptosis in human COLO205 cells at 100 uM after 24 hrs by FACS; format: functional; how it was run: as §2
[10] = system: HT-29; assay: Induction of apoptosis in human HT29 cells at 5 uM after 24 hrs by FACS; format: functional; how it was run: as §2
[11] = system: HT-29; assay: Induction of apoptosis in human HT29 cells at 10 uM after 24 hrs by FACS; format: functional; how it was run: as §2
[12] = system: HT-29; assay: Induction of apoptosis in human HT29 cells at 25 uM after 24 hrs by FACS; format: functional; how it was run: as §2
[13] = system: HT-29; assay: Induction of apoptosis in human HT29 cells at 50 uM after 24 hrs by FACS; format: functional; how it was run: as §2
[14] = system: HT-29; assay: Induction of apoptosis in human HT29 cells at 100 uM after 24 hrs by FACS; format: functional; how it was run: as §2
[15] = system: HL-60; assay: Induction of apoptosis in human HL60 cells at 5 uM after 24 hrs by FACS; format: functional; how it was run: as §2
[16] = system: HL-60; assay: Induction of apoptosis in human HL60 cells at 10 uM after 24 hrs by FACS; format: functional; how it was run: as §2
[17] = system: HL-60; assay: Induction of apoptosis in human HL60 cells at 25 uM after 24 hrs by FACS; format: functional; how it was run: as §2
[18] = system: HL-60; assay: Induction of apoptosis in human HL60 cells at 50 uM after 24 hrs by FACS; format: functional; how it was run: as §2
[19] = system: HL-60; assay: Induction of apoptosis in human HL60 cells at 100 uM after 24 hrs by FACS; format: functional; how it was run: as §2
[20] = system: AGS; assay: Induction of apoptosis in human AGS cells at 5 uM after 24 hrs by FACS; format: functional; how it was run: as §2
[21] = system: AGS; assay: Induction of apoptosis in human AGS cells at 10 uM after 24 hrs by FACS; format: functional; how it was run: as §2
[22] = system: AGS; assay: Induction of apoptosis in human AGS cells at 25 uM after 24 hrs by FACS; format: functional; how it was run: as §2
[23] = system: AGS; assay: Induction of apoptosis in human AGS cells at 50 uM after 24 hrs by FACS; format: functional; how it was run: as §2
[24] = system: AGS; assay: Induction of apoptosis in human AGS cells at 100 uM after 24 hrs by FACS; format: functional; how it was run: as §2

C=C1C(=O)O[C@@H]2CC(C)=C([C@@H](C)CCCOC(C)=O)[C@H](O)[C@H]12
IC50 [1]: > 100 µM
IC50 [2]: 96 µM
IC50 [3]: > 100 µM
IC50 [4]: > 100 µM
Activity [5]: 13.44%
Activity [6]: 11.32%
Activity [7]: 16.48%
Activity [8]: 16.59%
Activity [9]: 35.79%
Activity [10]: 5.36%
Activity [11]: 6.81%
Activity [12]: 11.68%
Activity [13]: 9.26%
Activity [14]: 14.87%
Activity [15]: 4.05%
Activity [16]: 7.26%
Activity [17]: 4.37%
Activity [18]: 5.69%
Activity [19]: 22.19%
Activity [20]: 15.37%
Activity [21]: 17.28%
Activity [22]: 14.666%
Activity [23]: 14.84%
Activity [24]: 18.85%

C=C1C(=O)O[C@@H]2CC(C)=C([C@@H](C)CCCO)[C@H](OC(=O)C(C)CC)[C@H]12 (stereo partly drawn)
IC50 [1]: 58.7 µM
IC50 [2]: 48.1 µM
IC50 [3]: 47.1 µM
IC50 [4]: 31.3 µM
Activity [5]: 5.33%
Activity [6]: 5.86%
Activity [7]: 15.2%
Activity [8]: 27.21%
Activity [9]: 36.24%
Activity [10]: 4.24%
Activity [11]: 3.68%
Activity [12]: 3.93%
Activity [13]: 5.16%
Activity [14]: 6.4%
Activity [15]: 6.41%
Activity [16]: 5.36%
Activity [17]: 10.53%
Activity [18]: 28.6%
Activity [19]: 27.05%
Activity [20]: 10.89%
Activity [21]: 11.38%
Activity [22]: 17.76%
Activity [23]: 28.48%
Activity [24]: 27.1%

C=C1C(=O)O[C@@H]2CC(C)=C([C@@H](C)CCCOC(C)=O)[C@H](OC(C)=O)[C@H]12
IC50 [1]: 56.7 µM
IC50 [2]: 76.6 µM
IC50 [3]: 35.3 µM
IC50 [4]: 66.4 µM
Activity [5]: 6.94%
Activity [6]: 8.69%
Activity [7]: 26.95%
Activity [8]: 15.44%
Activity [9]: 17.82%
Activity [10]: 11.19%
Activity [11]: 11.15%
Activity [12]: 11.5%
Activity [13]: 13.08%
Activity [14]: 20.88%
Activity [15]: 6.14%
Activity [16]: 8.67%
Activity [17]: 21.13%
Activity [18]: 27.02%
Activity [19]: 22.24%
Activity [20]: 7.49%
Activity [21]: 5.79%
Activity [22]: 11.29%
Activity [23]: 10.79%
Activity [24]: 8.12%

C=C1C(=O)O[C@H]2/C=C(\C)CC/C=C(\C)C[C@H](OC(C)=O)[C@@H]12 [ACETYL NEOBRITANNILACTONE B]
IC50 [1]: 14.7 µM
IC50 [2]: 57 µM
IC50 [3]: 16.2 µM
IC50 [4]: 5.4 µM
Activity [5]: 15.47%
Activity [6]: 34.72%
Activity [7]: 76.87%
Activity [8]: 96.92%
Activity [9]: 98.66%
Activity [10]: 20.38%
Activity [11]: 47.56%
Activity [12]: 69.7%
Activity [13]: 81.43%
Activity [14]: 82.47%
Activity [15]: 22.93%
Activity [16]: 39.71%
Activity [17]: 95.17%
Activity [18]: 97.74%
Activity [19]: 98.05%
Activity [20]: 6.16%
Activity [21]: 7.87%
Activity [22]: 9.89%
Activity [23]: 13.64%
Activity [24]: 43.11%

C=C1C(=O)O[C@@H]2CC(C)=C([C@@H](C)CCCO)[C@H](O)[C@H]12 [BRITANNILACTONE]
IC50 [1]: > 100 µM
IC50 [2]: > 100 µM
IC50 [3]: > 100 µM
IC50 [4]: > 100 µM
Activity [5]: 11.9%
Activity [6]: 12.28%
Activity [7]: 12.79%
Activity [8]: 15.54%
Activity [9]: 28.31%
Activity [10]: 5.75%
Activity [11]: 6.16%
Activity [12]: 6.49%
Activity [13]: 6.59%
Activity [14]: 7.55%
Activity [15]: 7.22%
Activity [16]: 5.64%
Activity [17]: 5.24%
Activity [18]: 8.01%
Activity [19]: 12.83%
Activity [20]: 7.93%
Activity [21]: 10.37%
Activity [22]: 10.16%
Activity [23]: 8.97%
Activity [24]: 10.37%

CC(=O)OCCC[C@H](C)C1=C[C@@H]2[C@H](C)C(=O)O[C@@H]2C[C@@]1(C)O [NEOBRITANNILACTONE A]
IC50 [1]: 97.9 µM
IC50 [2]: > 100 µM
IC50 [3]: 85.8 µM
IC50 [4]: > 100 µM
Activity [5]: 4.08%
Activity [6]: 6.51%
Activity [7]: 4.28%
Activity [8]: 5.44%
Activity [9]: 25.5%
Activity [10]: 3.94%
Activity [11]: 4.24%
Activity [12]: 5.17%
Activity [13]: 4.09%
Activity [14]: 7.73%
Activity [15]: 6.68%
Activity [16]: 6.31%
Activity [17]: 6.19%
Activity [18]: 6.63%
Activity [19]: 16.31%
Activity [20]: 9.23%
Activity [21]: 9.83%
Activity [22]: 10.57%
Activity [23]: 9.41%
Activity [24]: 9.81%

C=C1C(=O)O[C@H]2/C=C(\C)CC/C=C(\C)C[C@H](O)[C@@H]12 [NEOBRITANNILACTONE B]
IC50 [1]: 14.3 µM
IC50 [2]: 56.1 µM
IC50 [3]: 27.4 µM
IC50 [4]: 21.4 µM
Activity [5]: 10.73%
Activity [6]: 14.12%
Activity [7]: 41.62%
Activity [8]: 89.11%
Activity [9]: 96.81%
Activity [10]: 13.58%
Activity [11]: 24.46%
Activity [12]: 66.54%
Activity [13]: 82.27%
Activity [14]: 87.02%
Activity [15]: 9.82%
Activity [16]: 21.93%
Activity [17]: 77.57%
Activity [18]: 96.94%
Activity [19]: 98.29%
Activity [20]: 9.55%
Activity [21]: 8.66%
Activity [22]: 11.78%
Activity [23]: 15.95%
Activity [24]: 19.22%
